Results reported in PubChem BioAssay.
Active and inactive are the calls of the source.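 The calls were made as follows, unless noted: active = viability at or below 30% in both replicate assays; inconclusive = viability at or below 30% in just one of the two assays; inactive = the rest.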

Experiments:
[1] = reduced viability of SK-BR-3 breast cancer cells – cell-based, 24 h, human, pilot screen (AID 572;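 active = viability at or below 10% of carrier control in both of two separate runs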;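 also: compound exposure lasted between 18 and 24 h rather than exactly 24 h; 100% = carrier-treated control wells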); conditions: SK-BR-3 viability, CellTiter-Glo luminescence, at 10 µM, stronger effect = lower value
[2] = HUVEC growth inhibition – cell-based, human, primary screen (AID 575); conditions: HUVEC proliferation, CellTiter-Glo luminescence, 72 h; at 10 µM; stronger effect = lower value;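 also: 100% = median of untreated cell wells with 0.1% DMSO on each plate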
Method in brief: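 Assay system: Primary human umbilical vein endothelial cells | Quantity: 1250 cells per well | Medium: Supplemented EBM, 2% fetal bovine serum | Detection: CellTiter-Glo luminescence measuring cellular ATP | Read-out: % viability vs DMSO wells | Plate: Collagen-coated 384-well format | Times: 72 h exposure, 37 °C, 5% CO2, 30 min RT equilibration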

[3] = H69AR cell proliferation blockers – human, duplicate replicates, primary screen (AID 580;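 active = viability at or under a set limit in both replicates, limit being median viability minus 3 SD, cut at about 48% in these data, passing the limit was not always enough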;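 also: 100% = mean luminescence of untreated wells and 0% = no signal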); conditions: H69AR lung tumor cells viability, ATP luminescence, 72 h; at 10 µM; stronger effect = lower value
[4] = MRP1 drug-resistance reversers in H69AR cells – cell-based, doxorubicin co-treatment, pilot screen (AID 601;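 active = viability loss from added drug above about 55%, and viability with drug at most 40%, in both replicates, limit read from the data, passing the limit was not always enough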); conditions: CellTiter-Glo, 72 h, at 10 µM; for differential viability (reversal): stronger effect = higher value
[5] = yeast transport mutant growth inhibition pilot in 384-well plates, post-Golgi transport modulator project (AID 636; in the data active = inhibition above about 31%); conditions: absorbance 615 nm, about 18 h, stronger effect = higher value
[6] = growth suppression of yeast trafficking mutant, preliminary HTS, modulators of trafficking downstream of Golgi apparatus project, 1536-format plate, OD 615 nm (AID 637; in the data active = inhibition above about 30%); conditions: yeast transport mutant growth, absorbance 615 nm, 18 h; stronger effect = higher value
[7] = H69AR cells + 2 uM doxorubicin, measured here: viability with 2 uM doxorubicin, stronger effect = lower value
[8] = H69AR cells, compound alone cytotoxicity

Compound	viability [1]	viability [2]	viability [3]	differential viability (reversal) ([4]; H69AR cells + 2 uM doxorubicin)	viability [4, 7] [%]	viability [4, 8] [%]	inhibition [5]	inhibition [6]
CCCCOc1ccc(C(=O)CCN2CCCCC2)cc1	121% (inactive)	46% (inactive)	66.1% (inactive)	24.7% (inactive)	41.4	66.1	-2.21% (inactive)	6.17% (inactive)
CCCn1nnc(NCc2ccc(OCc3cccs3)c(OC)c2)n1	88% (inactive)	106% (inactive)	96.5% (inactive)	1.02% (inactive)	95.5	96.5	-6.44% (inactive)	2.36% (inactive)
Cc1cc(C)n2nc[n+](C)c2n1	88% (inactive)	106% (inactive)	96.4% (inactive)	11.4% (inactive)	84.9	96.4	2.86% (inactive)	0.98% (inactive)
Cn1c(=O)c2c(nc(CN3CCN(c4ccccc4F)CC3)n2CCN2CCOCC2)n(C)c1=O	101% (inactive)	96.8% (inactive)	93.9% (inactive)	4.5% (inactive)	89.4	93.9	-5.95% (inactive)	0.91% (inactive)
Cc1ccc(-n2c(C)cc3c2CCCC3=O)cc1	113% (inactive)	112% (inactive)	93.3% (inactive)	-0.79% (inactive)	94.1	93.3	-9.07% (inactive)	-3.09% (inactive)
CCOC(=O)C1CSc2[nH]c(=O)sc2C1c1ccccc1 (stereo unspecified)	100% (inactive)	117% (inactive)	93.2% (inactive)	-9.41% (inactive)	103	93.2	0.95% (inactive)	-2% (inactive)
O=C(O)c1ccc(NC(=O)c2cccs2)cc1	87% (inactive)	94.7% (inactive)	92.5% (inactive)	12.8% (inactive)	79.7	92.5	-5.73% (inactive)	-4.55% (inactive)
O=C(O)CSc1ncn[nH]1	87% (inactive)	102% (inactive)	109% (inactive)	0.37% (inactive)	108	109	-6.58% (inactive)	6.73% (inactive)
CC1CCCCC1NC(=O)COc1ccc(-n2cnnn2)cc1 (stereo unspecified)	100% (inactive)	103% (inactive)	101% (inactive)	-0.38% (inactive)	101	101	0% (inactive)	0.73% (inactive)
Cc1ccc2c(C(=O)CN3CCSCC3)c(C)[nH]c2c1	120% (inactive)	91.8% (inactive)	74.2% (inactive)	-0.745% (inactive)	75	74.2	-3.07% (inactive)	-3.82% (inactive)
Cn1c(=O)[nH]c(=O)c2c1ncn2CCN1CCOCC1	96% (inactive)	102% (inactive)	99.1% (inactive)	5.28% (inactive)	93.8	99.1	-2.6% (inactive)	-1.48% (inactive)
CCCCOc1ccc(C2C3CN(C(=O)OCC)CC=C3C(C#N)=C(N)C2(C#N)C#N)cc1OC (stereo unspecified)	62% (inactive)	51.2% (inactive)	60.5% (inactive)	5.07% (inactive)	55.4	60.5	-5.27% (inactive)	2.13% (inactive)
Cc1nc2ccc(F)cc2cc1C(=O)NCC1CCCO1 (stereo unspecified)	89% (inactive)	90.3% (inactive)	85.2% (inactive)	-12.1% (inactive)	97.3	85.2	-8.9% (inactive)	3.27% (inactive)
COC(=O)CCC(=O)Nc1ccc(S(=O)(=O)N2CCCCCC2)cc1	103% (inactive)	99.2% (inactive)	100% (inactive)	1.32% (inactive)	98.8	100	-1.69% (inactive)	1.15% (inactive)
CCCCSc1nnc([C@H](C)NC(=O)OC(C)(C)C)o1	97% (inactive)	102% (inactive)	90.3% (inactive)	-10.7% (inactive)	101	90.3	0.14% (inactive)	22.6% (inactive)
Cc1ccc(N2CCN(c3ccc(C)cc3)C(CC(=O)O)C2=O)cc1 (stereo unspecified)	92% (inactive)	98.2% (inactive)	97.4% (inactive)	4.25% (inactive)	93.2	97.4	-5.89% (inactive)	-3.23% (inactive)
Cc1cc(N2CCN(C3CCCC3)CC2)n2c(nc3ccccc32)c1C#N	78% (inactive)	96.8% (inactive)	91.4% (inactive)	28.1% (inactive)	63.3	91.4	-2.19% (inactive)	2.42% (inactive)
Cc1nn(C)cc1C1C2=C(CC(C)(C)CC2=O)OC2=C1C(=O)CC(C)(C)C2	74% (inactive)	110% (inactive)	89.8% (inactive)	-5.79% (inactive)	95.6	89.8	-6.62% (inactive)	0.18% (inactive)
CCOC(=O)N1CCC(NC(=O)Cc2ccc(-n3c(=O)[nH]c4ccccc4c3=O)cc2)CC1	103% (inactive)	97.6% (inactive)	96.4% (inactive)	7.9% (inactive)	88.5	96.4	-5.06% (inactive)	0% (inactive)

Compound	viability [1]	viability [2]	viability [3]	differential viability (reversal) ([4]; H69AR cells + 2 uM doxorubicin)	viability [4, 7] [%]	viability [4, 8] [%]	inhibition [5]	inhibition [6]
CCOc1cc(C2C(C#N)=C(N)Oc3n[nH]c(CC)c32)ccc1OCCN1CCOCC1 (stereo unspecified)	87% (inactive)	95.6% (inactive)	110% (inactive)	11% (inactive)	99	110	0.27% (inactive)	0.32% (inactive)
Clc1cccc(Cl)c1COc1ccncc1	88% (inactive)	91.5% (inactive)	97.2% (inactive)	2.84% (inactive)	94.3	97.2	0.82% (inactive)	27.4% (inactive)
CCC1CCCCN1c1nc(-c2ccncc2)nc2ccccc12 (stereo unspecified)	76.5% (inactive)	15.1% (active)	14.5% (active)	-40.4% (inactive)	55	14.5	-0.79% (inactive)	0.49% (inactive)
C[C@]12CC[C@@H]3c4ccc(O)cc4CC[C@H]3[C@@H]1CCC2=O	120% (inactive)	63.4% (inactive)	91.8% (inactive)	4.7% (inactive)	87.1	91.8	-1.56% (inactive)	0.5% (inactive)
CN(Cc1nc(-c2ccncc2)no1)S(=O)(=O)c1ccc(Cl)cc1	115% (inactive)	87.2% (inactive)	88.9% (inactive)	-9.07% (inactive)	98	88.9	1.78% (inactive)	13.6% (inactive)
COc1cc(NC2c3ccccc3C(=O)N2c2ccc(C)cn2)cc(OC)c1OC (stereo unspecified)	90.5% (inactive)	85.5% (inactive)	88.7% (inactive)	3.73% (inactive)	85	88.7	-1.41% (inactive)	1.17% (inactive)
Cc1cc(C)c(NC2=NCC(=O)N2C2CCCCC2)c(C)c1	106% (inactive)	107% (inactive)	86.3% (inactive)	-5.14% (inactive)	91.5	86.3	-7.53% (inactive)	-3.09% (inactive)
c1ccc(Cn2nnnc2CN2CCCC2)cc1	112% (inactive)	101% (inactive)	99.4% (inactive)	2.88% (inactive)	96.5	99.4	-6.3% (inactive)	0.48% (inactive)
CC1(C2(O)CC(c3ccccc3)ON2)CCCCC1 (stereo unspecified)	108% (inactive)	95% (inactive)	84.1% (inactive)	-0.32% (inactive)	84.4	84.1	-4.73% (inactive)	-2.36% (inactive)
CCOc1ccc(NS(=O)(=O)c2ccc(OCC(=O)N3CCCC3)cc2)cc1	92% (inactive)	102% (inactive)	88.7% (inactive)	3.44% (inactive)	85.2	88.7	1.51% (inactive)	-4.84% (inactive)
O=C(CSc1nnc(NC(=O)C2CCC2)s1)NC1CC1	100% (inactive)	106% (inactive)	106% (inactive)	12.2% (inactive)	93.4	106	-6.76% (inactive)	2% (inactive)
Clc1ccc(-n2nnnc2Sc2ncnc3sccc23)cc1	123% (inactive)	5.51% (active)	1.29% (active)	-0.27% (inactive)	1.56	1.29	20.6% (inactive)	65.5% (active)
Cc1ccc(-n2c(N)c(C(N)=O)sc2=S)cc1	87% (inactive)	112% (inactive)	87.9% (inactive)	-0.38% (inactive)	88.3	87.9	-3.24% (inactive)	0.73% (inactive)
CCn1cc(C(=O)NC2CCc3ccccc32)c(=O)c2ccc(C)nc21 (stereo unspecified)	77% (inactive)	84.3% (inactive)	81.6% (inactive)	-10.2% (inactive)	91.7	81.6	-0.13% (inactive)	5.41% (inactive)
COc1ccc(S(=O)(=O)Nc2cccc(C)n2)c2ccccc12	94% (inactive)	109% (inactive)	100% (inactive)	13.8% (inactive)	86.2	100	-2.08% (inactive)	4.43% (inactive)
CC(CC(=O)NCc1ccccc1)C1CCCO1 (stereo unspecified)	130% (inactive)	102% (inactive)	93.4% (inactive)	2.22% (inactive)	91.2	93.4	-2.21% (inactive)	4.75% (inactive)
COC(=O)c1ccc(CSc2nnnn2Cc2ccccc2)cc1	111% (inactive)	98.6% (inactive)	86% (inactive)	0.715% (inactive)	85.2	86	-4.13% (inactive)	-2.36% (inactive)
CCOc1ccccc1N1CC(O)=C(c2nc3ccccc3s2)C1=N	97% (inactive)	49.4% (inactive)	14.5% (active)	-45.7% (inactive)	60.2	14.5	1.47% (inactive)	2.36% (inactive)
